Test results published in ChEMBL document CHEMBL4118076, “Azide-alkyne cycloaddition towards 1H-1,2,3-triazole-tethered gatifloxacin and isatin conjugates: Design, synthesis and in vitro anti-mycobacterial evaluation” (Eur J Med Chem, 2017).
≈ marks a conversion by molar mass, not a printed value.

Key:
[1] = test system: Mycobacterium tuberculosis; assay: Antimycobacterial activity against Mycobacterium tuberculosis H37Rv after 3 to 7 days by rapid direct susceptibility test; assay type: functional
Summary of the method: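 Two-fold DMSO dilutions, 0.0125 to 200 μg/mL for H37Rv and 0.062 to 128 μg/mL for the MDR strain (resistant to INH, RIF and ethambutol), mixed with suspension containing 4×10^-3 mg cells. Sealed plates incubated at 37 °C in a wet box. Growth was read visually under high magnification at 3 days and again 7 days later. MIC is the lowest concentration giving complete growth inhibition.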

[2] = Cytotoxicity against African green monkey Vero cells assessed as reduction in cell viability after 72 hrs by MTT assay; assay type: cell-based; conditions: chlorocebus sabaeus
Summary of the method: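 VERO cells kept in MEM with Earle's salts + 10% FBS, 37 °C, 5% CO2; seeded 1×10^4 cells/well, recovered 24 h, then medium swapped for assay medium with compound (DMSO-dissolved, 1000 to 4 μg/mL) or drug-free. Viability by MTT after 72 h exposure; CC50 calculated by Bliss analysis.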

[3] = test system: Mycobacterium tuberculosis; assay: Potency index, ratio of gatifloxacin MIC90 to compound MIC90 for Mycobacterium tuberculosis H37Rv; assay type: functional
[4] = test system: Mycobacterium tuberculosis; assay: Potency index, ratio of rifampicin MIC90 to compound MIC90 for Mycobacterium tuberculosis H37Rv; assay type: functional

SMILES | MIC90 [1] | CC50 at 72 h [2] | Ratio [3] | Ratio [4]
CO/N=C1\C(=O)N(CCn2cc(CN3CCN(c4c(F)cc5c(=O)c(C(=O)O)cn(C6CC6)c5c4OC)CC3C)nn2)c2ccc(F)cc21 (centres undefined) | 0.2 µg/mL (≈ 0.296 µM) | 7.8 µg/mL (≈ 11.5 µM) | – | –
CO[C@H]1/C=C/O[C@@]2(C)Oc3c(C)c(O)c4c(O)c(c(/C=N/N5CCN(C)CC5)c(O)c4c3C2=O)NC(=O)/C(C)=C\C=C\[C@H](C)[C@H](O)[C@@H](C)[C@@H](O)[C@@H](C)[C@H](OC(C)=O)[C@@H]1C [RIFAMPIN] | 0.39 µg/mL (≈ 0.474 µM) | – | – | –
COc1c(N2CCN(Cc3cn(CCN4C(=O)/C(=N\O)c5cc(Cl)ccc54)nn3)C(C)C2)c(F)cc2c(=O)c(C(=O)O)cn(C3CC3)c12 (centres undefined) | 0.78 µg/mL (≈ 1.15 µM) | 31.2 µg/mL (≈ 45.9 µM) | – | –
COc1c(N2CCN(Cc3cn(CCN4C(=O)C(=O)c5ccccc54)nn3)C(C)C2)c(F)cc2c(=O)c(C(=O)O)cn(C3CC3)c12 (centres undefined) | 1.56 µg/mL (≈ 2.48 µM) | 125 µg/mL (≈ 199 µM) | – | –
NNC(=O)c1ccncc1 [ISONIAZID] | 0.05 µg/mL (≈ 0.365 µM) | – | – | –
COc1c(N2CCN(Cc3cn(CCN4C(=O)C(=O)c5cc(Cl)ccc54)nn3)C(C)C2)c(F)cc2c(=O)c(C(=O)O)cn(C3CC3)c12 (centres undefined) | 0.39 µg/mL (≈ 0.587 µM) | 62.5 µg/mL (≈ 94.1 µM) | – | –
COc1c(N2CCN(Cc3cn(CCN4C(=O)C(=O)c5cc(C)ccc54)nn3)C(C)C2)c(F)cc2c(=O)c(C(=O)O)cn(C3CC3)c12 (centres undefined) | 1.56 µg/mL (≈ 2.42 µM) | 250 µg/mL (≈ 388 µM) | – | –
CO/N=C1\C(=O)N(CCn2cc(CN3CCN(c4c(F)cc5c(=O)c(C(=O)O)cn(C6CC6)c5c4OC)CC3C)nn2)c2ccc(C)cc21 (centres undefined) | 1.56 µg/mL (≈ 2.32 µM) | 31.2 µg/mL (≈ 46.4 µM) | – | –
CO/N=C1\C(=O)N(CCn2cc(CN3CCN(c4c(F)cc5c(=O)c(C(=O)O)cn(C6CC6)c5c4OC)CC3C)nn2)c2ccc(Cl)cc21 (centres undefined) | 0.1 µg/mL (≈ 0.144 µM) | 7.8 µg/mL (≈ 11.3 µM) | 4 - 8 | 4 - 8
CO/N=C1\C(=O)N(CCn2cc(CN3CCN(c4c(F)cc5c(=O)c(C(=O)O)cn(C6CC6)c5c4OC)CC3C)nn2)c2ccccc21 (centres undefined) | 0.78 µg/mL (≈ 1.18 µM) | 62.5 µg/mL (≈ 94.9 µM) | – | –
COc1c(N2CCN(Cc3cn(CCN4C(=O)C(=O)c5cc(F)ccc54)nn3)C(C)C2)c(F)cc2c(=O)c(C(=O)O)cn(C3CC3)c12 (centres undefined) | 0.78 µg/mL (≈ 1.2 µM) | 125 µg/mL (≈ 193 µM) | – | –
COc1c(N2CCNC(C)C2)c(F)cc2c(=O)c(C(=O)O)cn(C3CC3)c12 (centres undefined) [GATIFLOXACIN] | 0.78 µg/mL (≈ 2.08 µM) | – | – | –
COc1c(N2CCN(Cc3cn(CCN4C(=O)/C(=N\O)c5ccccc54)nn3)C(C)C2)c(F)cc2c(=O)c(C(=O)O)cn(C3CC3)c12 (centres undefined) | 3.12 µg/mL (≈ 4.84 µM) | 250 µg/mL (≈ 388 µM) | – | –
COc1c(N2CCN(Cc3cn(CCN4C(=O)/C(=N\O)c5cc(C)ccc54)nn3)C(C)C2)c(F)cc2c(=O)c(C(=O)O)cn(C3CC3)c12 (centres undefined) | 6.25 µg/mL (≈ 9.49 µM) | 62.5 µg/mL (≈ 94.9 µM) | – | –
COc1c(N2CCN(Cc3cn(CCN4C(=O)/C(=N\O)c5cc(F)ccc54)nn3)C(C)C2)c(F)cc2c(=O)c(C(=O)O)cn(C3CC3)c12 (centres undefined) | 1.56 µg/mL (≈ 2.35 µM) | 7.8 µg/mL (≈ 11.8 µM) | – | –
